Our source for the MIC, MIC50 and MIC90 values is ChEMBL document CHEMBL1649186, “Characterization of macrolide efflux pump mef subclasses detected in clinical isolates of Streptococcus pyogenes isolated between 1999 and 2005” (2009).

Format in all cases: functional
In test [1] the test system is Streptococcus pyogenes. The test is described as follows: Antimicrobial activity against Streptococcus pyogenes clinical isolate expressing mosaic variant of mef gene by broth microdilution method. The gist of the method:
(§1)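 Clinical isolates were subcultured from -70°C or 4°C storage onto horse blood agar and grown overnight at 36°C in 5 to 6% CO2. MICs were then measured by CLSI broth microdilution. mef presence was screened by a TaqMan plus/minus assay, and the mef subclass was assigned by sequencing.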

The subject of test [2] is Streptococcus pyogenes. Nature of the test: Antimicrobial activity against Streptococcus pyogenes clinical isolate expressing mef(A) gene by broth microdilution method. The gist of the method: as §1
Test [3] relates to Streptococcus pyogenes. The test is described as follows: Antimicrobial activity against Streptococcus pyogenes clinical isolate expressing mef(E) gene by broth microdilution method. The gist of the method: as §1

Converted amounts (≈) assume the structure as drawn.

Consider `CN(C)[C@@H]1C(O)=C(C(N)=O)C(=O)[C@@]2(O)C(O)=C3C(=O)c4c(O)cccc4[C@@](C)(O)[C@H]3C[C@@H]12` [TETRACYCLINE], for which, in the test with Streptococcus pyogenes [1], the MIC worked out at 32 µg/mL (≈ 72 µM), the MIC50 is 32 µg/mL (≈ 72 µM) and the MIC90 turned out to be 32 µg/mL (≈ 72 µM). Besides, in the test with Streptococcus pyogenes [2], it took 0.25 µg/mL (≈ 0.563 µM) to inhibit growth (MIC), the MIC50 was 0.25 µg/mL (≈ 0.563 µM) and the MIC90 is 0.25 µg/mL (≈ 0.563 µM). In the test with Streptococcus pyogenes [3], this compound had an MIC50 of 32 µg/mL (≈ 72 µM) and an MIC90 of 32 µg/mL (≈ 72 µM).

As to `CC[C@H]1OC(=O)[C@H](C)[C@@H](O[C@H]2C[C@@](C)(OC)[C@@H](O)[C@H](C)O2)[C@H](C)[C@@H](O[C@@H]2O[C@H](C)C[C@H](N(C)C)[C@H]2O)[C@](C)(O)C[C@@H](C)CN(C)[C@H](C)[C@@H](O)[C@]1(C)O` [AZITHROMYCIN], in the test with Streptococcus pyogenes [1], the MIC is 16 µg/mL (≈ 21.4 µM), the MIC50 worked out at 16 µg/mL (≈ 21.4 µM) and the MIC90 is 32 µg/mL (≈ 42.7 µM). In the test with Streptococcus pyogenes [2], the MIC50 stood at 8 µg/mL (≈ 10.7 µM) and the MIC90 came to 16 µg/mL (≈ 21.4 µM). Besides, in the test on Streptococcus pyogenes [3], the MIC50 turned out to be 8 µg/mL (≈ 10.7 µM) and the MIC90 is 16 µg/mL (≈ 21.4 µM).

Consider `CC[C@H]1OC(=O)[C@H](C)[C@@H](O[C@H]2C[C@@](C)(OC)[C@@H](O)[C@H](C)O2)[C@H](C)[C@@H](O[C@@H]2O[C@H](C)C[C@H](N(C)C)[C@H]2O)[C@](C)(O)C[C@@H](C)C(=O)[C@H](C)[C@@H](O)[C@]1(C)O` [ERYTHROMYCIN], for which, in the test with Streptococcus pyogenes [1], the MIC is 8 µg/mL (≈ 10.9 µM), the MIC50 came to 8 µg/mL (≈ 10.9 µM) and the MIC90 was found to be 16 µg/mL (≈ 21.8 µM). In the test on Streptococcus pyogenes [2], the MIC50 was determined as 16 µg/mL (≈ 21.8 µM) and the MIC90 came to 16 µg/mL (≈ 21.8 µM). Further, in the test on Streptococcus pyogenes [3], the MIC50 is 8 µg/mL (≈ 10.9 µM) and the MIC90 amounted to 16 µg/mL (≈ 21.8 µM).

As for `CCC[C@@H]1C[C@@H](C(=O)N[C@@H]([C@H]2O[C@H](SC)[C@H](O)[C@@H](O)[C@H]2O)[C@H](C)Cl)N(C)C1` [CLINDAMYCIN], the MIC50 in the test on Streptococcus pyogenes [1] came to 0.06 µg/mL (≈ 0.141 µM); with Streptococcus pyogenes [2], 0.06 µg/mL (≈ 0.141 µM); with Streptococcus pyogenes [3], 0.25 µg/mL (≈ 0.588 µM). In addition, the MIC90 is 0.06 µg/mL (≈ 0.141 µM) in the test with Streptococcus pyogenes [1], 0.25 µg/mL (≈ 0.588 µM) against Streptococcus pyogenes [2] and 0.25 µg/mL (≈ 0.588 µM) with Streptococcus pyogenes [3].

In the case of `CC[C@H]1OC(=O)[C@H](C)[C@@H](O[C@H]2C[C@@](C)(OC)[C@@H](O)[C@H](C)O2)[C@H](C)[C@@H](O[C@@H]2O[C@H](C)C[C@H](N(C)C)[C@H]2O)[C@](C)(OC)C[C@@H](C)C(=O)[C@H](C)[C@@H](O)[C@]1(C)O` [CLARITHROMYCIN], the MIC50 against Streptococcus pyogenes [1] is 8 µg/mL (≈ 10.7 µM); in the test on Streptococcus pyogenes [2], 8 µg/mL (≈ 10.7 µM); in the test with Streptococcus pyogenes [3], 4 µg/mL (≈ 5.35 µM). The figures for the MIC90 with Streptococcus pyogenes [1], against Streptococcus pyogenes [2] and against Streptococcus pyogenes [3] were 8 µg/mL (≈ 10.7 µM), 16 µg/mL (≈ 21.4 µM) and 8 µg/mL (≈ 10.7 µM), respectively.
